The IC50 is the concentration that gives 50% inhibition. A lower IC50 goes with higher potency. In general, MIC refers to the lowest concentration that inhibits growth of the organism. Low values mean greater potency, high ones weaker potency.

The source of these data is ChEMBL document CHEMBL1833827, “Synthesis and anticandidal activity of new triazolothiadiazine derivatives” (Eur J Med Chem, 2011).

In brackets after ≈: the same amount, converted by molar mass.

One test has as its system NIH3T3. Kind of test: Cytotoxicity against mouse NIH/3T3 cells after 24 hrs by MTT assay. As to conditions: NIH3T3, 24 h. The format is cell-based. In outline: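 NIH/3T3 mouse fibroblasts (ATCC) grown in DMEM with 10% fetal calf serum, penicillin and streptomycin at 37 °C in 5% CO2. Cells were seeded at 2 × 10^4 cells/mL and preincubated 24 h. Compounds went from DMSO stocks diluted in medium (final DMSO <0.1%) at 0.5–500 µg/mL for 24 h. MTT was added at 0.5 mg/mL final for 4 h at 37 °C. Formazan was dissolved in DMSO and read at 540 nm. Triplicate wells per concentration. IC50 is the concentration reducing absorbance to 50% of control, reported as mean ± SD.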

Test [1] concerns Candida albicans. Kind of test: Antifungal activity against Candida albicans NRRL Y-12983 by NCCLS M27-A2 microbroth dilution method. It counts as functional.
The test system of test [2] is Nakaseomyces glabratus. Kind of test: Antifungal activity against Candida glabrata clinical isolate (Osmangazi university) by NCCLS M27-A2 microbroth dilution method. It counts as functional. (In broth dilution the organism is exposed to a series of concentrations in liquid medium.)
The next test deals with Candida tropicalis. Kind of test: Antifungal activity against Candida tropicalis NRRL Y-12968 by NCCLS M27-A2 microbroth dilution method. It counts as functional.
Test [3] has as its system Candida albicans. The experiment in a line: Antifungal activity against Candida albicans ATCC 90028 by NCCLS M27-A2 microbroth dilution method. The format is functional.
The test system of test [4] is Nakaseomyces glabratus. Kind of test: Antifungal activity against Candida glabrata clinical isolate (Anadolu university) by NCCLS M27-A2 microbroth dilution method. The format is functional.
Test [5] deals with Candida albicans. Kind of test: Antifungal activity against Candida albicans clinical isolate by NCCLS M27-A2 microbroth dilution method. The format is functional.
In the next test the test system is Pichia kudriavzevii. The experiment in a line: Antifungal activity against Candida krusei NRRL Y-7179 by NCCLS M27-A2 microbroth dilution method. It counts as functional.
For another test, the system named is Candida parapsilosis. Kind of test: Antifungal activity against Candida parapsilosis NRRL Y-12696 by NCCLS M27-A2 microbroth dilution method. The format is functional. The settings on record: Lodderomyces parapsilosis.

Compound `Oc1ccc(CCc2nnc3n2N=C(c2ccccc2)CS3)cc1` came in with an IC50 with NIH3T3 of 31.6 µg/mL (≈ 93.9 µM). The MIC in the test with Candida albicans [1] amounted to 370 µg/mL (≈ 1100 µM); with Nakaseomyces glabratus [2], 40 µg/mL (≈ 119 µM); against Candida tropicalis it was 90 µg/mL (≈ 268 µM); in the test with Candida albicans [3] it was 80 µg/mL (≈ 238 µM); with Nakaseomyces glabratus [4], 180 µg/mL (≈ 535 µM); against Candida albicans [5], 90 µg/mL (≈ 268 µM). For the same compound, the MIC against Pichia kudriavzevii was 370 µg/mL (≈ 1100 µM); with Candida parapsilosis, 180 µg/mL (≈ 535 µM).

`O=[N+]([O-])c1ccc(C2=Nn3c(CCc4ccc(O)cc4)nnc3SC2)cc1` yielded an IC50 in the test on NIH3T3 of 307 µg/mL (≈ 804 µM). Also, the MIC in the test on Candida albicans [1] is 750 µg/mL (≈ 1970 µM); against Nakaseomyces glabratus [2] it was 90 µg/mL (≈ 236 µM); in the test with Candida tropicalis it was 90 µg/mL (≈ 236 µM); against Candida albicans [3], 90 µg/mL (≈ 236 µM); in the test with Nakaseomyces glabratus [4] it was 90 µg/mL (≈ 236 µM); against Candida albicans [5], 90 µg/mL (≈ 236 µM). Moreover, the values for the minimum inhibitory concentration (MIC) in the test with Pichia kudriavzevii and with Candida parapsilosis were 180 µg/mL (≈ 472 µM) and 40 µg/mL (≈ 105 µM), respectively.

In turn, `Oc1ccc(CCc2nnc3n2N=C(c2ccc(F)cc2)CS3)cc1` displayed an IC50 in the test on NIH3T3 of 367 µg/mL (≈ 1030 µM). Also, the MIC with Candida albicans [1] turned out to be 1500 µg/mL (≈ 4230 µM); in the test with Nakaseomyces glabratus [2] it was 1500 µg/mL (≈ 4230 µM); in the test with Candida tropicalis it was 1500 µg/mL (≈ 4230 µM); in the test on Candida albicans [3], 1500 µg/mL (≈ 4230 µM); with Nakaseomyces glabratus [4], 370 µg/mL (≈ 1040 µM); against Candida albicans [5] it was 180 µg/mL (≈ 508 µM). The MIC with Pichia kudriavzevii amounted to 180 µg/mL (≈ 508 µM); in the test on Candida parapsilosis, 1500 µg/mL (≈ 4230 µM).

Consider `Oc1ccc(CCc2nnc3n2N=C(c2ccc(Cl)cc2)CS3)cc1`, for which the IC50 in the test with NIH3T3 was 86.7 µg/mL (≈ 234 µM). The MIC is 1500 µg/mL (≈ 4040 µM) against Candida albicans [1]; 750 µg/mL (≈ 2020 µM) in the test on Nakaseomyces glabratus [2]; 750 µg/mL (≈ 2020 µM) against Candida tropicalis; 750 µg/mL (≈ 2020 µM) against Candida albicans [3]; 750 µg/mL (≈ 2020 µM) against Nakaseomyces glabratus [4]; 750 µg/mL (≈ 2020 µM) in the test with Candida albicans [5]. Further, the minimal inhibitory concentration (MIC) was determined as 750 µg/mL (≈ 2020 µM) in the test on Pichia kudriavzevii and 370 µg/mL (≈ 998 µM) with Candida parapsilosis.

In the test on NIH3T3, `Cc1ccc(C2=Nn3c(CCc4ccc(O)cc4)nnc3SC2)cc1` returned a 50% inhibitory concentration (IC50) of 400 µg/mL (≈ 1140 µM). In addition, the minimal inhibitory concentration (MIC) in the test with Candida albicans [1] amounted to 1500 µg/mL (≈ 4280 µM); against Nakaseomyces glabratus [2], 750 µg/mL (≈ 2140 µM); in the test on Candida tropicalis, 1500 µg/mL (≈ 4280 µM); against Candida albicans [3] it was 750 µg/mL (≈ 2140 µM); against Nakaseomyces glabratus [4] it was 750 µg/mL (≈ 2140 µM); against Candida albicans [5], 750 µg/mL (≈ 2140 µM). The MIC against Pichia kudriavzevii and against Candida parapsilosis was 370 µg/mL (≈ 1060 µM) in each case.

In turn, `c1ccc(C2=Nn3c(CCC4CCCCC4)nnc3SC2)cc1` yielded an IC50 in the test on NIH3T3 of 433 µg/mL (≈ 1330 µM). In addition, the MIC in the test with Candida albicans [1] came to 180 µg/mL (≈ 551 µM); against Nakaseomyces glabratus [2], 90 µg/mL (≈ 276 µM); with Candida tropicalis it was 180 µg/mL (≈ 551 µM); in the test on Candida albicans [3] it was 90 µg/mL (≈ 276 µM); in the test on Nakaseomyces glabratus [4], 90 µg/mL (≈ 276 µM); in the test on Candida albicans [5], 90 µg/mL (≈ 276 µM). The MIC came to 180 µg/mL (≈ 551 µM) against Pichia kudriavzevii and 370 µg/mL (≈ 1130 µM) against Candida parapsilosis.

As to `O=[N+]([O-])c1ccc(C2=Nn3c(CCC4CCCCC4)nnc3SC2)cc1`, in the test on NIH3T3, 210 µg/mL (≈ 565 µM) corresponded to half-maximal inhibition (IC50). Also, the MIC was 90 µg/mL (≈ 242 µM) in the test on Candida albicans [1]; 90 µg/mL (≈ 242 µM) against Nakaseomyces glabratus [2]; 180 µg/mL (≈ 485 µM) with Candida tropicalis; 90 µg/mL (≈ 242 µM) with Candida albicans [3]; 90 µg/mL (≈ 242 µM) against Nakaseomyces glabratus [4]; 90 µg/mL (≈ 242 µM) against Candida albicans [5]. In addition, the MIC against Pichia kudriavzevii and with Candida parapsilosis was 180 µg/mL (≈ 485 µM) each time.

With `Fc1ccc(C2=Nn3c(CCC4CCCCC4)nnc3SC2)cc1`, the IC50 in the test on NIH3T3 stood at 106 µg/mL (≈ 308 µM). Further, the MIC in the test on Candida albicans [1] is 90 µg/mL (≈ 261 µM); with Nakaseomyces glabratus [2] it was 370 µg/mL (≈ 1070 µM); in the test with Candida tropicalis, 750 µg/mL (≈ 2180 µM); against Candida albicans [3], 90 µg/mL (≈ 261 µM); with Nakaseomyces glabratus [4] it was 90 µg/mL (≈ 261 µM); against Candida albicans [5] it was 370 µg/mL (≈ 1070 µM). Besides, the minimum inhibitory concentration (MIC) with Pichia kudriavzevii was found to be 90 µg/mL (≈ 261 µM); with Candida parapsilosis, 370 µg/mL (≈ 1070 µM).

As to `Clc1ccc(C2=Nn3c(CCC4CCCCC4)nnc3SC2)cc1`, half-maximal inhibition in the test with NIH3T3 (IC50) was put at 103 µg/mL (≈ 285 µM). Further, the MIC in the test with Candida albicans [1] is 40 µg/mL (≈ 111 µM); in the test with Nakaseomyces glabratus [2], 90 µg/mL (≈ 249 µM); with Candida tropicalis it was 90 µg/mL (≈ 249 µM); in the test with Candida albicans [3], 40 µg/mL (≈ 111 µM); in the test with Nakaseomyces glabratus [4] it was 40 µg/mL (≈ 111 µM); against Candida albicans [5] it was 180 µg/mL (≈ 499 µM). In addition, the MIC against Pichia kudriavzevii was 370 µg/mL (≈ 1030 µM); against Candida parapsilosis it was 20 µg/mL (≈ 55.4 µM).

Take `Cc1ccc(C2=Nn3c(CCC4CCCCC4)nnc3SC2)cc1`: the IC50 in the test on NIH3T3 turned out to be 198 µg/mL (≈ 582 µM). Further, the MIC amounted to 90 µg/mL (≈ 264 µM) against Candida albicans [1]; 90 µg/mL (≈ 264 µM) in the test on Nakaseomyces glabratus [2]; 750 µg/mL (≈ 2200 µM) against Candida tropicalis; 180 µg/mL (≈ 529 µM) in the test with Candida albicans [3]; 180 µg/mL (≈ 529 µM) in the test with Nakaseomyces glabratus [4]; 90 µg/mL (≈ 264 µM) in the test on Candida albicans [5]. Moreover, the figures for the MIC in the test with Pichia kudriavzevii and against Candida parapsilosis were 180 µg/mL (≈ 529 µM) and 370 µg/mL (≈ 1090 µM), respectively.

For `CC(=O)N1CCN(c2ccc(OCC3COC(Cn4ccnc4)(c4ccc(Cl)cc4Cl)O3)cc2)CC1` (stereo not drawn) [KETOCONAZOLE], the MIC with Candida albicans [1] is 15 µg/mL (≈ 28.2 µM); against Nakaseomyces glabratus [2], 15 µg/mL (≈ 28.2 µM); in the test on Candida tropicalis, 3 µg/mL (≈ 5.65 µM); against Candida albicans [3] it was 30 µg/mL (≈ 56.5 µM); in the test with Nakaseomyces glabratus [4], 7 µg/mL (≈ 13.2 µM); in the test with Candida albicans [5], 30 µg/mL (≈ 56.5 µM). The MIC against Pichia kudriavzevii came out at 3 µg/mL (≈ 5.65 µM); in the test with Candida parapsilosis it was 7 µg/mL (≈ 13.2 µM).
